Data published in ChEMBL document CHEMBL4706497, “The structure-based optimization of δ-sultone-fused pyrazoles as selective BuChE inhibitors” (Eur J Med Chem, 2020).

Biological target: Cholinesterase (Equus caballus, UniProt P81908)
Assay: Inhibition of equine serum BuChE using butyrylthiocholine iodide as substrate preincubated with enzyme for 20 mins followed by addition of substrate and measured after 20 mins by DTNB reagent based Ellman's method
Format: cell-free
Conditions: not given
Summary of the method: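 Enzyme at 0.036 U/mL in 0.1 M phosphate buffer pH 8, preincubated with inhibitor 20 min at 37 °C. Then 0.5 mM butyrylthiocholine iodide and 0.35 mM DTNB added, and A410 read after 20 min. IC50 taken graphically from log concentration vs % inhibition curves. Mean ± SEM of at least three independent experiments.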

Cholinesterase, sequence (P81908 whole entry): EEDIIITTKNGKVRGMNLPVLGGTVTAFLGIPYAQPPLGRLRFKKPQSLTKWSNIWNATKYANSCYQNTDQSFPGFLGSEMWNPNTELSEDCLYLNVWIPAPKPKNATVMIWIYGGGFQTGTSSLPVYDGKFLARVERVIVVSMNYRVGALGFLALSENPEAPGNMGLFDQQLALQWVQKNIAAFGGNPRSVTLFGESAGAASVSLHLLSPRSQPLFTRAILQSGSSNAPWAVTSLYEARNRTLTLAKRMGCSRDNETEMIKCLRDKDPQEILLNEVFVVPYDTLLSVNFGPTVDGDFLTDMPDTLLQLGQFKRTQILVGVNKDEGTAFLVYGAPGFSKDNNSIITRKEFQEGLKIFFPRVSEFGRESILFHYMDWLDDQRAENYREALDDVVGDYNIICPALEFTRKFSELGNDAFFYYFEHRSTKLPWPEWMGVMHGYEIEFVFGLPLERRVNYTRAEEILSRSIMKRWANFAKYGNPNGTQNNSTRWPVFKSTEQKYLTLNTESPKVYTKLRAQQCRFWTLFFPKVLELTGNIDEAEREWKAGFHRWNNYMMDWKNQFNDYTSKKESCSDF

`CN(Cc1ccccc1)Cc1nn(-c2ccccc2F)c2c1CCS(=O)(=O)O2` and `CN(Cc1ccccc1)Cc1nn(-c2ccccc2Cl)c2c1CCS(=O)(=O)O2` are within 1.5-fold of each other in IC50: 80 nM for the first, 70 nM for the second.

`O=S1(=O)CCc2c(C3CC3)nn(-c3ccccc3F)c2O1` and `O=S1(=O)CCc2c(C3CC3)nn(-c3ccccc3Cl)c2O1` are within 1.5-fold of each other in IC50: 140 nM for the first, 180 nM for the second.

Compared with `O=S1(=O)CCc2c(CN3CCOCC3)nn(-c3ccccc3Cl)c2O1`, `O=S1(=O)CCc2c(CN3CCOCC3)nn(-c3ccccc3F)c2O1` is 2.7-fold lower in IC50: 410 nM for the first, 150 nM for the second.

Going from `O=S1(=O)CCc2c(-c3ccc(Cl)cc3)nn(-c3ccccc3Cl)c2O1` to `O=S1(=O)CCc2c(-c3ccc(Cl)cc3)nn(-c3ccccc3F)c2O1`, the IC50 falls from 1580 nM to 200 nM (7.9-fold). The second is the more potent here.

Going from `O=S1(=O)CCc2c(C3CC3)nn(-c3cccc(Cl)c3)c2O1` to `O=S1(=O)CCc2c(C3CC3)nn(-c3cccc(F)c3)c2O1`, the IC50 falls from 700 nM to 370 nM (1.9-fold).

`O=S1(=O)CCc2c(-c3ccc(F)cc3)nn(-c3ccccc3F)c2O1` and `O=S1(=O)CCc2c(-c3ccc(F)cc3)nn(-c3ccccc3Cl)c2O1` are within 1.5-fold of each other in IC50: 160 nM for the first, 130 nM for the second.

`O=S1(=O)CCc2c(CN(CCO)Cc3ccccc3)nn(-c3ccccc3Cl)c2O1` and `CCN(Cc1ccccc1)Cc1nn(-c2ccccc2Cl)c2c1CCS(=O)(=O)O2` are within 1.5-fold of each other in IC50: 40 nM for the first, 50 nM for the second.

`O=S1(=O)CCc2c(CN3CCN(Cc4ccccc4)CC3)nn(-c3ccccc3Cl)c2O1` and `O=S1(=O)CCc2c(CN3CCN(Cc4ccccc4)CC3)nn(-c3ccccc3F)c2O1` are within 1.5-fold of each other in IC50: 460 nM for the first, 680 nM for the second.

Going from `O=S1(=O)CCc2c(-c3ccccc3)nn(-c3ccccc3Cl)c2O1` to `O=S1(=O)CCc2c(-c3ccc(Br)cc3)nn(-c3ccccc3Cl)c2O1`, the IC50 rises from 170 nM to 3690 nM (22-fold).

`O=S1(=O)CCc2c(CCl)nn(-c3ccccc3F)c2O1` and `O=S1(=O)CCc2c(CCl)nn(-c3ccccc3Cl)c2O1` are within 1.5-fold of each other in IC50: 190 nM for the first, 200 nM for the second.

`CN1CCN(Cc2nn(-c3ccccc3F)c3c2CCS(=O)(=O)O3)CC1` and `CN1CCN(Cc2nn(-c3ccccc3Cl)c3c2CCS(=O)(=O)O3)CC1` are within 1.5-fold of each other in IC50: 2170 nM for the first, 2220 nM for the second.

Going from `COc1ccc(-c2nn(-c3ccc(Cl)cc3)c3c2CCS(=O)(=O)O3)cc1` to `Cc1nn(-c2ccccc2F)c2c1CCS(=O)(=O)O2`, the IC50 falls from 8780 nM to 1190 nM (7.4-fold). The second is the more potent here.

System: not listed separately
Assay: Octanol/Water partition coefficient, log P of the compound in PBS buffer at pH7.4 measured after 48 hrs by shake flask method
Format: physicochemical
Conditions: pH 7.4
Summary of the method: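 Shake-flask partition between equal volumes of n-octanol and PBS pH 7.4, pre-saturated by sonication and standing 24 h. Compound added, vessel sealed and shaken at 37 °C for 48 h to equilibrate, then phases analysed by HPLC.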

Compared with `CN(Cc1ccccc1)Cc1nn(-c2ccccc2F)c2c1CCS(=O)(=O)O2`, `O=S1(=O)CCc2c(C3CC3)nn(-c3ccccc3F)c2O1` is higher in logD at 48 h: 1.78 for the first, 2.09 for the second.
